TRPML3 ag – agonists of human TRPML3 channel; Q8TDD5; HEK293 TRPML3-YFP, Fluo-8 calcium fluorescence; 100% = the carbachol control signal; activation, % at 3 µM; 0.29% of 220,000 active;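 active = activation above its plate's cutoff, the mean activation of the plate's test wells plus 3 SD, cut at about 12% in these data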
Target sequence (Q8TDD5 whole entry, looked up): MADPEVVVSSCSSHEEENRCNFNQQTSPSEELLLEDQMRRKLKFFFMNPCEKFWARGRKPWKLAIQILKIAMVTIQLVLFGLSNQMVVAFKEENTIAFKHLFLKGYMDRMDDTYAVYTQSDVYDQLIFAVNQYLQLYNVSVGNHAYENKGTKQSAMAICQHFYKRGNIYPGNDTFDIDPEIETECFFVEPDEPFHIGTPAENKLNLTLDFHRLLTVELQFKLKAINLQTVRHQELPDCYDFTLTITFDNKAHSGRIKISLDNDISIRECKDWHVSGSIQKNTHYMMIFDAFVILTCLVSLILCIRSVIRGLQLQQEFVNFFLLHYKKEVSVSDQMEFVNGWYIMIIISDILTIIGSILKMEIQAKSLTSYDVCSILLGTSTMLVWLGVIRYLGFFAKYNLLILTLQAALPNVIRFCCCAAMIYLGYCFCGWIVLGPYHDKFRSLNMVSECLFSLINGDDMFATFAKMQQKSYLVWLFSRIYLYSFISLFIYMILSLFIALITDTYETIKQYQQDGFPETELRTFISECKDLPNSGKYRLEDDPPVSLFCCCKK
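Test system: HEK293 cells stably carrying human TRPML3-YFP; Doses: single dose, 3 µM final nominal compound, 0.3% DMSO final; Schedule: dye loading 1 h 37 °C then 30 min ambient, 125 s read; Technique: Fluo-8 calcium fluorescence; Benchmarks: high control carbachol 87 µM, low control DMSO.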
zfTRPN1 agonist – agonists of zebrafish TRPN1 channel; HEK293 zebrafish TRPN1-YFP, Fluo-8 calcium fluorescence; 100% = response to 87 µM carbachol; activation, % at 3 µM; 0.18% of 220,000 active; AID 1424;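 active = activation above its plate's cutoff, the mean activation of test wells on that plate plus 3 SD, cut at about 19% in these data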
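Assay system: Zebrafish TRPN1-YFP in HEK293 cells | Incubation: Dye loading 1 h at 37 °C, then 30 min room temperature | Measured by: Kinetic Fluo-8 fluorescence, ex 470-495, em 515-575 nm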
OXTR agonist – agonists of human oxytocin receptor; CHO-OTR cells, Fluo-8 calcium fluorescence; normalized: DMSO 0%, oxytocin 100%; 0.32% of 320,000 active; P30559; activation, % at 3 µM;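 active = activation above the mean of all tested compounds plus 3 SD, cutoff set per screening run, cut at about 20% in these data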;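 note: peak over basal fluorescence ratio from a 100 s FLIPR kinetic read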
OXTR potentiator – human OXTR potentiation; 0.061% of 320,000 active; activation, % at 3 µM; AID 2445; CHO-OTR cells, Fluo-8 calcium fluorescence, potentiator mode; 0% = oxytocin EC15, 100% = EC100;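 active = activation above that plate's cutoff, the mean activation of tested compounds plus 3 SD, cut at about 6.6% in these data, passing the limit was not always enough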
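System: human OTR in CHO cells / Also added: sub-maximal oxytocin, roughly EC15 / Control set: EC15 oxytocin low, 75 nM oxytocin high / Schedule: 6 min compound pre-incubation at room temperature, 100 s kinetic read / Compound: single-point 3.0 µM / Replication: singlicate / Technique: Fluo-8 calcium dye fluorescence / Read-out basis: % activation of max/min ratio relative to oxytocin controls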
V1R ag counter – activates human V1a receptor in oxytocin agonist counter-screen; activation, % at 3 µM; CHO-V1R cells, Fluo-8 calcium fluorescence, agonist mode; 0% DMSO, 100% 3 nM vasopressin; 0.25% of 320,000 active; AID 2797;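 active = activation above the mean activation of all tested compounds plus 3 SD, per screening run, cut at about 20% in these data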;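 note: signal is peak over basal fluorescence ratio across a 100 second FLIPR read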
TRPN1 ag 2 – activates zebrafish TRPN1, counter-screen for TRPML3 agonists; shares compounds with TRPML3 ag; AID 1525; activation, % at 3 µM; HEK293 zebrafish TRPN1-YFP, Fluo-8 calcium fluorescence; scaled: carbachol wells 100%, DMSO wells 0%; 10% of 310 active;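 active = mean activation over replicates above a set limit taken from the earlier TRPN1 channel primary screen, cut at about 19% in these data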
TRPML3 ag conf – confirmation of human TRPML3 channel agonists. shares compounds with TRPML3 ag. HEK293 TRPML3-YFP, Fluo-8 calcium fluorescence; 100% set by carbachol, 0% by DMSO. activation, % at 3 µM. 80% of 310 active. AID 1526;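 active = activation above a set limit derived from the earlier primary screen, cut at about 12% in these data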
Each line names hits and unclear results; the compound was inactive in the other large screens (follow-up assays come after a bar, where shown). Most compounds without a hit are left out; they make up all but 0.59% or so of the library.

CCOc1ccccc1NC(=O)C1CCN(c2ccc(S(=O)(=O)N3CCCC3)cc2)CC1	TRPML3 ag 20.3 | TRPN1 ag 2 inactive | TRPML3 ag conf 20.2
COC(=O)c1c(NC(=O)COC(=O)[C@@H](NS(=O)(=O)c2ccc(C)cc2)C(C)C)sc2c1CCC2	TRPML3 ag 29 | TRPN1 ag 2 inactive | TRPML3 ag conf 50
C/C=C(\C)C(=O)OC(C)(C)[C@H]1Cc2cc3ccc(=O)oc3cc2O1	none (no result: TRPML3 ag, zfTRPN1 agonist)
CCN(CC)CCNc1ncnc2c1[nH]c1ccc(OC)cc12	none
COc1ccc(OC)c(N(CC(=O)NC2CCCC2)S(=O)(=O)c2ccc(OC)c(OC)c2)c1	none (no result: TRPML3 ag, zfTRPN1 agonist)
COC(=O)c1c(NC(=O)COC(=O)c2ccc(C)s2)sc2c1CCCCC2	none
Cc1ccc(N2CCN(S(=O)(=O)N3CCCCC3)CC2)c(C)c1	TRPML3 ag 37 | TRPN1 ag 2 inactive | TRPML3 ag conf 132
O=C1C2C3C=CC(C3)C2C(=O)N1c1ccc(N2CCN(c3ccccn3)CC2)c([N+](=O)[O-])c1 (stereo not drawn)	TRPML3 ag 16 | TRPN1 ag 2 inactive | TRPML3 ag conf 21
O=c1c(Cl)c(Cl)cnn1Cc1nnc(-c2ccccc2Br)o1	TRPML3 ag 18 (no result: OXTR agonist, OXTR potentiator, V1R ag counter) | TRPN1 ag 2 inactive | TRPML3 ag conf 37
COc1ccc(Cl)cc1C(=O)CSc1nnnn1C1CCCC1	TRPML3 ag 74 | TRPN1 ag 2 inactive | TRPML3 ag conf 51
O=C1NC(=O)C(CC(=O)N(Cc2ccco2)C2(C(=O)NC3CCCC3)CCCCC2)N1 (stereo not drawn)	none
COc1ccccc1NC(=O)CCCN1C(=O)C(c2ccccc2)Oc2cccnc21 (stereo not drawn)	none (no result: TRPML3 ag, zfTRPN1 agonist)
CN1CCCC(C#CC(O)(c2ccccc2)c2ccccc2)C1 (stereo not drawn)	none
CCN(CC)c1ccc(NC(=O)COc2ccc(N(C)S(=O)(=O)c3cccs3)cc2)cc1	TRPML3 ag 14 | TRPN1 ag 2 inactive | TRPML3 ag conf 28
Cc1cc(N2CCOCC2)nc(N)n1	TRPML3 ag 11.8 | TRPN1 ag 2 inactive | TRPML3 ag conf inactive
CC(C)(C)[C@]1(O)CCN2C[C@H]3c4ccccc4CCc4cccc(c43)[C@@H]2C1	TRPML3 ag 25 | TRPN1 ag 2 inactive | TRPML3 ag conf 42
c1ccc(CNc2ccccn2)cc1	none (no result: TRPML3 ag, zfTRPN1 agonist)
COc1ccc(C(=O)/C=C2\Sc3ccccc3N2C)cc1	none
Cc1cccc(Cl)c1NNC(=O)Nc1c([N+](=O)[O-])c(C)nn1C	none
On1onc2c3cc(-c4ccccc4)nc3ccc21	TRPML3 ag 12.2 | TRPN1 ag 2 inactive | TRPML3 ag conf inactive
CN1CCN2c3ncccc3Cc3ccccc3C2C1 (stereo not drawn)	none (no result: TRPML3 ag, zfTRPN1 agonist)
COc1ccc(C(=O)CSc2nnn(-c3cccc(NC(C)=O)c3)n2)cc1	TRPML3 ag 12 | TRPN1 ag 2 inactive | TRPML3 ag conf 21
Cc1cc(S(=O)(=O)N2CCOCC2)ccc1OCC(=O)Nc1ccc(F)cc1F	none (no result: TRPML3 ag, zfTRPN1 agonist)
Cc1ccc(S(=O)(=O)N2C(=S)SCC2(C)C)cc1	TRPML3 ag 28 (no result: OXTR agonist, OXTR potentiator, V1R ag counter) | TRPN1 ag 2 inactive | TRPML3 ag conf 47
COc1ccc(OC)c(S(=O)(=O)N2CCCc3ccccc32)c1	TRPML3 ag 47.6 | TRPN1 ag 2 inactive | TRPML3 ag conf 56.3
CCOC(=O)CSc1nc2c(sc(=S)n2-c2ccccc2OC)c(=O)n1Cc1ccco1	TRPML3 ag 40.4 | TRPN1 ag 2 inactive | TRPML3 ag conf 59.0
Cc1cc(N2CCOCC2)nc(NCc2ccccc2)n1	TRPML3 ag 15.9 | TRPN1 ag 2 20.7 | TRPML3 ag conf 15.2
CC(CC(=O)Nc1nnc(C(C)(C)C)s1)c1ccccc1 (stereo not drawn)	none (no result: TRPML3 ag, zfTRPN1 agonist)
CCCCOc1ccc(C(=O)NCCOc2cccc(OC)c2)cc1	none (no result: TRPML3 ag, zfTRPN1 agonist)
Cc1ccc(Cl)cc1N1CCN(S(=O)(=O)c2cn(C)cn2)CC1	none (no result: TRPML3 ag, zfTRPN1 agonist)
